Test results published in ChEMBL document CHEMBL1128512, “Keto/enol epoxy steroids as HIV-1 Tat inhibitors: structure-activity relationships and pharmacophore localization” (J Med Chem, 1995).

Columns and labels:
[1] = tested on: Human immunodeficiency virus 1; assay: Inhibition of HIV replication in H9 cells.; format: functional, organism-based; conditions: Human immunodeficiency virus 1, H9
Outline: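 H9 cells (RPMI 1640 + 10% IFCS) infected with HIV-1 IIIB at three virus concentrations (0.5 log10 dilutions; most dilute ~5-10 infectious units/well), seeded 2×10^4 cells/well. 3-5 compound concentrations, 0.5% DMSO final, quadruplicate, 5 days at 37 °C, 5% CO2; media and compound renewed day 3. Day-5 supernatant p24 ELISA; IC50 for ≥2 viral doses, 3-5 assays, mean of n.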

[2] = Therapeutic index, measured by whole cell assay.; conditions: read-out: Therapeutic index
Outline: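 Ratio of cytotoxicity IC50 to HIV replication IC50 in H9 cells; cut-off of 3 counts as positive. Toxicity: uninfected H9 at 2×10^4 cells/well, 3-5 compound concentrations in quadruplicate, 5 days at 37 °C, 5% CO2, media and compound renewed day 3, viable cells counted by trypan blue exclusion. Antiviral IC50 from HIV-1 IIIB p24 ELISA at day 5.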

SW480 [3] = assay: The compound was tested for inhibition of HIV-1 replication in SW480 cells using HIV tat assay; Not active; format: functional, cell-based, Homo sapiens
SW480 [4] = assay: The compound was tested for inhibition of HIV-1 replication in SW480 cells using HIV tat assay; Not active at 80 mM; format: functional, cell-based, Homo sapiens
SW480 [5] = assay: The compound was tested for inhibition of HIV-1 replication in SW480 cells using HIV tat assay; Not active at 90 mM; format: functional, cell-based, Homo sapiens
SW480 [6] = assay: The compound was tested for inhibition of HIV-1 replication in SW480 cells using HIV tat assay; Not active at 100 mM; format: functional, cell-based, Homo sapiens
Outline: (§1)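 SW480 colon carcinoma cells at 70-80% confluence, calcium phosphate co-transfected with HIV-1 LTR-CAT (pBennCAT) plus pSV2tat, total DNA adjusted with salmon sperm DNA. Compound (from DMSO stock diluted 100-fold in DMEM + 10% IFCS) added 5 h post-transfection, duplicate wells, 48 h at 37 °C. CAT activity read with [14C]chloramphenicol, 2 h. Selectivity check against SV40-promoter CAT. IC50 from logit dose-response curves, 3-5 experiments, 95% confidence limits.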

SW480 [7] = assay: The compound was tested for inhibition of HIV-1 replication in SW480 cells using HIV tat assay; Not active at 123 mM; format: functional, cell-based, Homo sapiens; outline: as §1
SW480 [8] = assay: The compound was tested for inhibition of HIV-1 replication in SW480 cells using HIV tat assay; Not active at 32 mM; format: functional, cell-based, Homo sapiens; outline: as §1
SW480 [9] = assay: The compound was tested for inhibition of HIV-1 replication in SW480 cells using HIV tat assay; Not active at […]; format: functional, cell-based, Homo sapiens
SW480 [10] = assay: The compound was tested for inhibition of HIV-1 replication in SW480 cells using HIV tat assay; Not active at 37 mM; format: functional, cell-based, Homo sapiens; outline: as §1

SMILES | IC50 [1] [nM] | selectivity ratio [2] | other results
COc1ccc(NC(=O)C2C[C@]3(C)CCCC[C@@]3(O)[C@@H](Cl)C2=O)cc1 (some centres not stated) | 3300 | 4.2 | 
C[C@@]12CCCC[C@]13O[C@@H]3C(=O)C(C(N)=O)C2 (some centres not stated) | 6400 | 4.1 | 
C[C@]12CC[C@H]3[C@@H](CC[C@@]45O[C@@H]4[C@H](O)[C@H](C(N)=O)C[C@]35C)[C@@H]1CC[C@@H]2O |  |  | IC50 (SW480 [3]): Not Active
COC(=O)C1C[C@]2(C)[C@H]3CC[C@]4(C)[C@@H](O)CC[C@H]4[C@@H]3CC[C@]23O[C@@H]3C1=O (some centres not stated) | 2400 | 4.5 | 
CC1(C)CC(C(=O)Nc2c(Cl)cccc2Cl)C(=O)C2OC21 (configuration not stated) | 2700 | 2.3 | 
COc1ccc(NC(=O)C2CC(C)(C)C3OC3C2=O)cc1 (configuration not stated) | 5200 | 1.2 | 
CC1(C)CC(C(=O)Nc2ccccc2)C(=O)C2OC21 (configuration not stated) | 4300 | 1.4 | 
C[C@@]12CCCC[C@@]1(O)[C@@H](Cl)C(=O)C(C(N)=O)C2 (some centres not stated) | 9300 | 2 | 
CC(=O)O[C@H]1CCC2C3CCC4=CC(=O)C(C(N)=O)C[C@]4(C)C3CC[C@@]21C (some centres not stated) |  |  | IC50 (SW480 [4]): Not Active
C[C@]12CCCC[C@@]13O[C@H]3C(=O)C(C(N)=O)C2 (some centres not stated) | 10300 | 2.6 | 
C[C@]12CC[C@H]3[C@@H](CCC4CC(=O)C(C(N)=O)C[C@@]43C)[C@@H]1CC[C@@H]2O (some centres not stated) |  |  | IC50 (SW480 [5]): Not Active
O=C1CN=C(c2ccc[nH]2)c2cc(Cl)ccc2N1 | 600 |  | 
COc1ccc(NC(=O)C2C[C@]3(C)CCCCC3CC2=O)cc1 (some centres not stated) |  |  | IC50 (SW480 [6]): Not Active
CC(=O)O[C@H]1CC[C@H]2[C@@H]3CC[C@@]45O[C@@H]4C(=O)C(C(N)=O)C[C@]5(C)[C@H]3CC[C@]12C (some centres not stated) | 2400 | 1.6 | 
C[C@]12CC(C(N)=O)C(=O)C=C1CCC1C2CC[C@@]2(C)C1CC[C@@H]2O (some centres not stated) |  |  | IC50 (SW480 [5]): Not Active
C[C@@]12CCCCC1=CC(=O)C(C(=O)Nc1ccccc1)C2 (some centres not stated) |  |  | IC50 (SW480 [6]): Not Active
C[C@@]12CCCC[C@]13O[C@@H]3C(=O)C(C(=O)Nc1ccccc1)C2 (some centres not stated) | 2100 | 3.8 | 

SMILES | IC50 [1] [nM] | selectivity ratio [2] | other results
COc1ccc(NC(=O)C2C[C@]3(C)CCCC[C@]34O[C@@H]4C2=O)cc1 (some centres not stated) | 8500 | 1.3 | 
CC(=O)O[C@H]1CC[C@H]2[C@@H]3CC[C@@]45O[C@@H]4[C@H](O)[C@H](C(N)=O)C[C@]5(C)[C@H]3CC[C@]12C |  |  | IC50 (SW480 [4]): Not Active
CC(=O)O[C@H]1CC[C@H]2[C@@H]3CCC4CC(=O)C(C(N)=O)C[C@]4(C)[C@H]3CC[C@]12C (some centres not stated) |  |  | IC50 (SW480 [4]): Not Active
C[C@]12CC[C@H]3[C@@H](CC[C@@]45O[C@@H]4C(=O)C(S(=O)(=O)c4ccccc4)C[C@]35C)[C@@H]1CC[C@@H]2O (some centres not stated) | 1600 | 2.6 | 
COC(=O)C1C[C@]2(C)[C@H]3CC[C@]4(C)[C@@H](OC(C)=O)CC[C@H]4[C@@H]3CC[C@]23O[C@@H]3C1=O (some centres not stated) | 1400 | 3.1 | 
CC1(C)C=CC(=O)C(C(=O)Nc2ccccc2)C1 (configuration not stated) |  |  | IC50 (SW480 [7]): Not Active
C[C@@]12CCCC[C@]13O[C@@H]3C(=O)C(C#N)C2 (some centres not stated) | 11000 | 3 | 
C[C@]12CCC3C(CC[C@@]45O[C@@H]4C(=O)C(S(C)(=O)=O)C[C@]35C)C1CC[C@@H]2O (some centres not stated) | 1400 | 3.9 | 
C[C@]12CCCC[C@@]13O[C@H]3C(=O)C(C#N)C2 (some centres not stated) | 25900 | 3.8 | 
CC(=O)O[C@H]1CC[C@H]2[C@@H]3CC[C@@]45O[C@@H]4C(=O)C(S(C)(=O)=O)C[C@]5(C)[C@H]3CC[C@]12C (some centres not stated) | 300 | 4.3 | 
C[C@]12CC[C@H]3[C@@H](CC[C@@]45O[C@@H]4C(=O)C(C(N)=O)C[C@]35C)[C@@H]1CC[C@@H]2O (some centres not stated) | 1200 | 6.5 | 
CC1(C)C=CC(=O)C(C(=O)Nc2c(Cl)cccc2Cl)C1 (configuration not stated) |  |  | IC50 (SW480 [8]): Not Active
C[C@]12CC[C@H]3[C@@H](CC[C@]45O[C@H]4C(=O)CC[C@]35C)[C@@H]1CC[C@@H]2O |  |  | IC50 (SW480 [9]): Not Active
C[C@@]12CCCC[C@@]1(O)[C@@H](Cl)C(=O)C(C(=O)Nc1ccccc1)C2 (some centres not stated) | 3300 | 1.9 | 
CC(=O)O[C@H]1CC[C@H]2[C@@H]3CC[C@@]45O[C@@H]4[C@@H](O)[C@@H](C(N)=O)C[C@]5(C)[C@H]3CC[C@]12C |  |  | IC50 (SW480 [4]): Not Active
COc1ccc(NC(=O)C2CC(C)(C)C=CC2=O)cc1 (configuration not stated) |  |  | IC50 (SW480 [10]): Not Active
